Source: ChEMBL document CHEMBL2021785, “Compounds of Alpinia katsumadai as potential efflux inhibitors in Mycobacterium smegmatis” (2012)
≈ marks a conversion by molar mass, not a printed value. Calls of active or inactive are those of the source. The rule behind the calls is not given here.

Experiments:
[1] = system: Mycolicibacterium smegmatis; test: Antibacterial activity against Mycobacterium smegmatis mc2 155 after 72 hrs by MTT assay; format: functional; conditions: str. MC2 155, 72 h
In short: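 Broth dilution in Mueller-Hinton broth; compounds dissolved in DMSO, two-fold serial dilutions; inoculum adjusted to McFarland 0.5 and diluted to final 5 × 10^5 cfu/mL; cells pre-grown on Columbia blood agar with 5% horse blood, 37 °C, 72 h. Plates incubated 37 °C for 72 h; MIC read after MTT as lowest concentration inhibiting growth.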

[2] = system: Mycolicibacterium smegmatis MC2 155; test: Inhibition of Multidrug resistance efflux pump in Mycobacterium smegmatis mc2 155 assessed as modulation of rifampicin-mediated antibacterial activity measuring ratio of rifampicin MIC to rifampicin and compound MIC at 64 mg/L after 72 hrs by MTT assay
In short: (§1)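 Checkerboard-type modulation by broth dilution in MHB with DMSO-dissolved modulators: either modulator held constant (half its MIC) with two-fold serially diluted antibiotic/EtBr, or antibiotic fixed with modulator serially diluted. Final inoculum 5 × 10^5 cfu/mL, 37 °C, 72 h, MTT read-out. Modulation factor quantifies shift in antibiotic/EtBr MIC; FICI assesses combination effect.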

[3] = system: Mycolicibacterium smegmatis MC2 155; test: Inhibition of Multidrug resistance efflux pump in Mycobacterium smegmatis mc2 155 assessed as modulation of EtBr-mediated antibacterial activity measuring fractional inhibitory concentration index at 64 mg/L after 72 hrs by MTT assay; in short: as §1
[4] = system: Mycolicibacterium smegmatis MC2 155; test: Inhibition of Multidrug resistance efflux pump in Mycobacterium smegmatis mc2 155 assessed as modulation of rifampicin-mediated antibacterial activity measuring fractional inhibitory concentration index at 64 mg/L after 72 hrs by MTT assay; in short: as §1
[5] = system: Mycolicibacterium smegmatis MC2 155; test: Inhibition of Multidrug resistance efflux pump in Mycobacterium smegmatis mc2 155 assessed as EtBr accumulation measuring relative fluorescence at half the MIC measured for 60 mins by spectrophotometry relative to control
In short: (§2)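 Overnight 7H9/ADC culture (37 °C, 100 rpm) centrifuged and resuspended in PBS with 0.05% Tween 80 to OD600 0.4. Cells mixed 1:1 with test solutions containing 0.5 mg/L EtBr and 0.4% glucose, compounds from MIC down to 1/16 MIC. Fluorescence (ex 531/em 590 nm) read every 50 s at 37 °C for 60 min; repeated at least three times.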

[6] = system: Mycolicibacterium smegmatis MC2 155; test: Inhibition of Multidrug resistance efflux pump in Mycobacterium smegmatis mc2 155 assessed as EtBr accumulation measuring relative fluorescence at 1/4 of MIC measured for 60 mins by spectrophotometry relative to control; in short: as §2
[7] = system: Mycolicibacterium smegmatis MC2 155; test: Inhibition of Multidrug resistance efflux pump in Mycobacterium smegmatis mc2 155 assessed as modulation of isoniazid-mediated antibacterial activity measuring ratio of isoniazid MIC to isoniazid and compound MIC at 64 mg/L after 72 hrs by MTT assay; in short: as §1
[8] = system: Mycolicibacterium smegmatis MC2 155; test: Inhibition of Multidrug resistance efflux pump in Mycobacterium smegmatis mc2 155 assessed as modulation of ethambutol-mediated antibacterial activity measuring ratio of ethambutol MIC to ethambutol and compound MIC at 64 mg/L after 72 hrs by MTT assay; in short: as §1
[9] = system: Mycolicibacterium smegmatis MC2 155; test: Inhibition of Multidrug resistance efflux pump in Mycobacterium smegmatis mc2 155 assessed as inhibition of EtBr efflux measuring relative fluorescence at 1/8 of MIC measured for 60 mins by spectrophotometry relative to control
[10] = system: Mycolicibacterium smegmatis MC2 155; test: Inhibition of Multidrug resistance efflux pump in Mycobacterium smegmatis mc2 155 assessed as modulation of ciprofloxacin-mediated antibacterial activity measuring ratio of ciprofloxacin MIC to ciprofloxacin and compound MIC at 64 mg/L after 72 hrs by MTT assay; in short: as §1
[11] = system: Mycolicibacterium smegmatis MC2 155; test: Inhibition of Multidrug resistance efflux pump in Mycobacterium smegmatis mc2 155 assessed as EtBr accumulation measuring relative fluorescence at 1/8 of MIC measured for 60 mins by spectrophotometry relative to control; in short: as §2
[12] = system: Mycolicibacterium smegmatis MC2 155; test: Inhibition of Multidrug resistance efflux pump in Mycobacterium smegmatis mc2 155 assessed as EtBr accumulation measuring relative fluorescence at MIC measured for 60 mins by spectrophotometry relative to control; in short: as §2
[13] = system: Mycolicibacterium smegmatis MC2 155; test: Inhibition of Multidrug resistance efflux pump in Mycobacterium smegmatis mc2 155 assessed as EtBr accumulation measuring relative fluorescence at lower MIC measured for 60 mins by spectrophotometry relative to control; in short: as §2
[14] = system: Mycolicibacterium smegmatis MC2 155; test: Inhibition of Multidrug resistance efflux pump in Mycobacterium smegmatis mc2 155 assessed as modulation of EtBr-mediated antibacterial activity measuring reduction in MIC at 1/2 of MIC after 72 hrs by MTT assay relative to control; in short: as §1
[15] = system: Mycolicibacterium smegmatis MC2 155; test: Inhibition of Multidrug resistance efflux pump in Mycobacterium smegmatis mc2 155 assessed as inhibition of EtBr efflux measuring relative fluorescence at lower MIC measured for 60 mins by spectrophotometry relative to control
[16] = system: Mycolicibacterium smegmatis MC2 155; test: Inhibition of Multidrug resistance efflux pump in Mycobacterium smegmatis mc2 155 assessed as modulation of rifampicin-mediated antibacterial activity measuring reduction in MIC at 1/2 of MIC after 72 hrs by MTT assay relative to control; in short: as §1
[17] = system: Mycolicibacterium smegmatis MC2 155; test: Inhibition of Multidrug resistance efflux pump in Mycobacterium smegmatis mc2 155 assessed as modulation of EtBr-mediated antibacterial activity measuring ratio of EtBr MIC to EtBr and compound MIC at 64 mg/L after 72 hrs by MTT assay; in short: as §1
[18] = system: Mycolicibacterium smegmatis MC2 155; test: Inhibition of Multidrug resistance efflux pump in Mycobacterium smegmatis mc2 155 assessed as inhibition of EtBr efflux measuring normalized fluorescence at half the MIC measured for 60 mins by spectrophotometry relative to control
[19] = system: Mycolicibacterium smegmatis MC2 155; test: Inhibition of Multidrug resistance efflux pump in Mycobacterium smegmatis mc2 155 assessed as modulation of EtBr-mediated antibacterial activity measuring ratio of EtBr MIC to EtBr and compound MIC at 4 mg/L after 72 hrs by MTT assay; in short: as §1
[20] = system: Mycolicibacterium smegmatis MC2 155; test: Inhibition of Multidrug resistance efflux pump in Mycobacterium smegmatis mc2 155 assessed as modulation of isoniazid-mediated antibacterial activity measuring ratio of isoniazid MIC to isoniazid and compound MIC at 4 mg/L after 72 hrs by MTT assay; in short: as §1
[21] = system: Mycolicibacterium smegmatis MC2 155; test: Inhibition of Multidrug resistance efflux pump in Mycobacterium smegmatis mc2 155 assessed as modulation of rifampicin-mediated antibacterial activity measuring ratio of rifampicin MIC to rifampicin and compound MIC at 4 mg/L after 72 hrs by MTT assay; in short: as §1
[22] = system: Mycolicibacterium smegmatis MC2 155; test: Inhibition of Multidrug resistance efflux pump in Mycobacterium smegmatis mc2 155 assessed as modulation of ciprofloxacin-mediated antibacterial activity measuring ratio of ciprofloxacin MIC to ciprofloxacin and compound MIC at 32 mg/L after 72 hrs by MTT assay; in short: as §1
[23] = system: Mycolicibacterium smegmatis MC2 155; test: Inhibition of Multidrug resistance efflux pump in Mycobacterium smegmatis mc2 155 assessed as modulation of EtBr-mediated antibacterial activity measuring ratio of EtBr MIC to EtBr and compound MIC at 32 mg/L after 72 hrs by MTT assay; in short: as §1
[24] = system: Mycolicibacterium smegmatis MC2 155; test: Inhibition of Multidrug resistance efflux pump in Mycobacterium smegmatis mc2 155 assessed as modulation of rifampicin-mediated antibacterial activity measuring ratio of rifampicin MIC to rifampicin and compound MIC at 32 mg/L after 72 hrs by MTT assay; in short: as §1
[25] = system: Mycolicibacterium smegmatis MC2 155; test: Inhibition of Multidrug resistance efflux pump in Mycobacterium smegmatis mc2 155 assessed as modulation of EtBr-mediated antibacterial activity measuring fractional inhibitory concentration index at 32 mg/L after 72 hrs by MTT assay; in short: as §1
[26] = system: Mycolicibacterium smegmatis MC2 155; test: Inhibition of Multidrug resistance efflux pump in Mycobacterium smegmatis mc2 155 assessed as modulation of rifampicin-mediated antibacterial activity measuring fractional inhibitory concentration index at 32 mg/L after 72 hrs by MTT assay; in short: as §1
[27] = system: Mycolicibacterium smegmatis MC2 155; test: Inhibition of Multidrug resistance efflux pump in Mycobacterium smegmatis mc2 155 assessed as modulation of ethambutol-mediated antibacterial activity measuring ratio of ethambutol MIC to ethambutol and compound MIC at 32 mg/L after 72 hrs by MTT assay; in short: as §1
[28] = system: Mycolicibacterium smegmatis MC2 155; test: Inhibition of Multidrug resistance efflux pump in Mycobacterium smegmatis mc2 155 assessed as modulation of isoniazid-mediated antibacterial activity measuring ratio of isoniazid MIC to isoniazid and compound MIC at 32 mg/L after 72 hrs by MTT assay; in short: as §1

For CN(C)CCCN1c2ccccc2Sc2ccc(Cl)cc21 [CHLORPROMAZINE], the MIC [1] was 64 µg/mL (≈ 201 µM).

With O=C(/C=C/C=C/c1ccccc1)CCc1ccccc1 the Ratio [2] was 4, the fractional inhibitory concentration index (FICI) [3] was 0.27 and the fractional inhibitory concentration index (FICI) [4] was 0.28. For the same molecule, the RFU [5] was 19400, the inhibition [6] was “Active” and the Ratio [7] was 1. The Ratio [8] was 1, the inhibition [9] was “Active” and the MIC [1] was at least 128 µg/mL. For the same molecule, the Ratio [10] was 1, the inhibition [11] was “Active” and the inhibition [12] was “Active”. For the same molecule, the inhibition [13] was “Dose-dependent effect”, the fold change (FC) [14] was 4 and the inhibition [15] was “Dose-dependent effect”. For the same molecule, the fold change (FC) [16] was 4, the Ratio [17] was 4 and the normalized EtBr fluorescence relative to control [18] was 0.806.

CCCCCCCC/C=C\CCCCCCCC(=O)O [OLEIC ACID] showed a Ratio [19] of 1, a Ratio [20] of 1 and an MIC [1] of 8 µg/mL (≈ 28.3 µM). It also gave a Ratio [21] of 4.

Molecule CCCCCCCCCCCCCCCC(=O)O [PALMITIC ACID] has a Ratio [7] of 0.5, an MIC [1] of 128 µg/mL (≈ 499 µM) and a Ratio [17] of 1.

N#CC(C#N)=NNc1cccc(Cl)c1 [CARBONYL CYANIDE M-CHLOROPHENYLHYDRAZONE] was tested, and the MIC [1] was 32 µg/mL (≈ 156 µM).

O=C(CCc1ccccc1)C[C@@H](O)/C=C/c1ccccc1 was tested, and the Ratio [22] was 2, the Ratio [23] was 8 and the Ratio [24] was 4. It also gave an RFU [5] of 15100, a fractional inhibitory concentration index (FICI) [25] of 0.25 and an MIC [1] of 64 µg/mL (≈ 228 µM). It also gave a fractional inhibitory concentration index (FICI) [26] of 0.75, a Ratio [27] of 1 and a fold change (FC) [14] of 4. For the same molecule, the Ratio [28] was 1, the fold change (FC) [16] was 4 and the normalized EtBr fluorescence relative to control [18] was 0.72.

Work on COc1ccc(CCN(C)CCCC(C#N)(c2ccc(OC)c(OC)c2)C(C)C)cc1OC (stereo unspecified) [VERAPAMIL] yielded an MIC [1] of 512 µg/mL (≈ 1130 µM).

Work on CC[C@@H](CO)NCCN[C@@H](CC)CO [ETHAMBUTOL] yielded an MIC [1] of 1 µg/mL (≈ 4.89 µM).
